Reference: ChEMBL document CHEMBL1926614, “Substituted thiazoles V. synthesis and antitumor activity of novel thiazolo[2,3-b]quinazoline and pyrido[4,3-d]thiazolo[3,2-a]pyrimidine analogues” (2012)
Activity calls are given as the source filed them. The calls are words filed in the database; no cut-off is given here.

Columns and labels:
Assay type in all cases: functional
SK-MEL-28 = test: Growth inhibition of human SK-MEL-28 cells at 10 uM after 48 hrs by coulter counting; settings: SK-MEL-28, 48 h, read-out: GI
How it was run: (§1)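 Single-dose primary screen across the full NCI 60-cell-line panel. Stocks were made in DMSO and diluted in PBS to a final DMSO below 1%. Cultures at 6 × 10⁴ cells/ml were run in duplicate wells alongside PBS/DMSO vehicle controls at 37 °C in humidified 5% CO₂. Data were expressed as percent growth of treated cells.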

HCT-116 = test: Growth inhibition of human HCT116 cells at 10 uM after 48 hrs by coulter counting; how it was run: as §1
NCI-H23 = test: Growth inhibition of human NCI-H23 cells at 10 uM after 48 hrs by coulter counting; how it was run: as §1
NCI/ADR-RES = test: Growth inhibition of human NCI/ADR-RES cells at 10 uM after 48 hrs by coulter counting; settings: read-out: GI; how it was run: as §1
SK-MEL-5 = test: Growth inhibition of human SK-MEL-5 cells at 10 uM after 48 hrs by coulter counting; how it was run: as §1
UO-31 = test: Growth inhibition of human UO31 cells at 10 uM after 48 hrs by coulter counting
How it was run: (§2)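 Single-dose screen in the NCI 60 human tumor cell line panel (nine subpanels). Compounds dissolved in DMSO and diluted in phosphate buffered saline, keeping final DMSO below 1%. Added in duplicate wells to cells at 6 × 10⁴ cells/ml. Controls held PBS and DMSO at matching dilutions. Incubated at 37 °C, humidified, 5% CO₂. Reported as percent growth of treated cells.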

SF-268 = test: Growth inhibition of human SF268 cells at 10 uM after 48 hrs by coulter counting; settings: SF-268, 48 h, read-out: GI; how it was run: as §1
NCI-H226 = test: Growth inhibition of human NCI-H226 cells at 10 uM after 48 hrs by coulter counting; how it was run: as §1
EKVX = test: Growth inhibition of human EKVX cells at 10 uM after 48 hrs by coulter counting; how it was run: as §1
NSCLC = test: Cytotoxicity against human NSCLC cells after 48 hrs by coulter counting
How it was run: (§3)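 NCI 60-cell-line panel covering nine tumour subpanels, tested over a 5-log dose range. Compounds were dissolved in DMSO and diluted in phosphate-buffered saline to a final DMSO below 1%. Wells held 6 × 10⁴ cells/ml and were run in duplicate. Controls contained PBS and DMSO at matching dilutions. Incubation was at 37 °C in humidified 5% CO₂. GI₅₀, TGI and LC₅₀ were reported.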

T47D = test: Growth inhibition of human T47D cells at 10 uM after 48 hrs by coulter counting; settings: read-out: GI; how it was run: as §2
BT-549 = test: Growth inhibition of human BT549 cells at 10 uM after 48 hrs by coulter counting; how it was run: as §1
K562 = test: Growth inhibition of human K562 cells at 10 uM after 48 hrs by coulter counting; how it was run: as §1
ACHN = test: Growth inhibition of human ACHN cells at 10 uM after 48 hrs by coulter counting; how it was run: as §1
UACC-257 = test: Growth inhibition of human UACC257 cells at 10 uM after 48 hrs by coulter counting; how it was run: as §2
SF-539 = test: Growth inhibition of human SF539 cells at 10 uM after 48 hrs by coulter counting; settings: SF-539, 48 h, read-out: GI; how it was run: as §1
HCC 2998 = test: Growth inhibition of human HCC2998 cells at 10 uM after 48 hrs by coulter counting; how it was run: as §1
HT-29 = test: Growth inhibition of human HT-29 cells at 10 uM after 48 hrs by coulter counting; how it was run: as §1
RPMI-8226 = test: Growth inhibition of human RPMI8226 cells at 10 uM after 48 hrs by coulter counting; how it was run: as §1
CAKI-1 = test: Growth inhibition of human Caki1 cells at 10 uM after 48 hrs by coulter counting; how it was run: as §1
KM12 = test: Growth inhibition of human KM12 cells at 10 uM after 48 hrs by coulter counting; how it was run: as §1
UACC-62 = test: Growth inhibition of human UACC62 cells at 10 uM after 48 hrs by coulter counting; how it was run: as §2
NCI-H460 = test: Growth inhibition of human NCI-H460 cells at 10 uM after 48 hrs by coulter counting; how it was run: as §1
SF-295 = test: Growth inhibition of human SF295 cells at 10 uM after 48 hrs by coulter counting; how it was run: as §1
SNB-19 = test: Growth inhibition of human SNB19 cells at 10 uM after 48 hrs by coulter counting; settings: SNB-19, 48 h, read-out: GI; how it was run: as §1
NCI-H522 = test: Growth inhibition of human NCI-H522 cells at 10 uM after 48 hrs by coulter counting; how it was run: as §1
SR = test: Growth inhibition of human SR cells at 10 uM after 48 hrs by coulter counting; how it was run: as §2
[1] = Cytotoxicity against human renal cancer cells after 48 hrs by coulter counting; settings: Cancer cell lines; how it was run: as §3
HL-60(TB) = test: Growth inhibition of human HL-60(TB) cells at 10 uM after 48 hrs by coulter counting
How it was run: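 Test compound was dissolved in DMSO and diluted in phosphate-buffered saline to a final DMSO level below 1%. Dilutions were plated in duplicate with cell culture at 6 × 10⁴ cells/ml. Vehicle controls held PBS and DMSO at matching dilutions. Incubation was at 37 °C, humidified, under 5% CO₂. Data were reported as percent growth of treated cells.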

SNB-75 = test: Growth inhibition of human SNB75 cells at 10 uM after 48 hrs by coulter counting; settings: SNB-75, 48 h, read-out: GI; how it was run: as §1
U-251 = test: Growth inhibition of human U251 cells at 10 uM after 48 hrs by coulter counting; how it was run: as §2
DU-145 = test: Growth inhibition of human DU145 cells at 10 uM after 48 hrs by coulter counting; how it was run: as §1
[2] = Growth inhibition of human NCI-322M cells at 10 uM after 48 hrs by coulter counting; settings: read-out: GI; how it was run: as §1
SK-MEL-2 = test: Growth inhibition of human SK-MEL-2 cells at 10 uM after 48 hrs by coulter counting; how it was run: as §1
[3] = Cytotoxicity against human leukemia cells after 48 hrs by coulter counting; settings: Leukemia cell; how it was run: as §3
A549 = test: Growth inhibition of human A549 cells at 10 uM after 48 hrs by coulter counting; how it was run: as §1
[4] = Cytotoxicity against human CNS cancer cells after 48 hrs by coulter counting; settings: Cancer cell lines; how it was run: as §3
MDA-MB-435 = test: Growth inhibition of human MDA-MB-435 cells at 10 uM after 48 hrs by coulter counting; how it was run: as §1
LOX IMVI = test: Growth inhibition of human LOXIMVI cells at 10 uM after 48 hrs by coulter counting; how it was run: as §1
HOP-62 = test: Growth inhibition of human HOP62 cells at 10 uM after 48 hrs by coulter counting; how it was run: as §1
IGROV-1 = test: Growth inhibition of human IGROV1 cells at 10 uM after 48 hrs by coulter counting; how it was run: as §1
M14 = test: Growth inhibition of human M14 cells at 10 uM after 48 hrs by coulter counting; how it was run: as §1
[5] = Cytotoxicity against human colon cancer cells after 48 hrs by coulter counting; settings: Cancer cell lines; how it was run: as §3
[6] = Cytotoxicity against human prostate cancer cells after 48 hrs by coulter counting; settings: Cancer cell lines; how it was run: as §3
[7] = Cytotoxicity against human breast cancer cells after 48 hrs by coulter counting; settings: Cancer cell lines; how it was run: as §3
OVCAR-4 = test: Growth inhibition of human OVCAR4 cells at 10 uM after 48 hrs by coulter counting; settings: OVCAR-4, 48 h, read-out: GI; how it was run: as §1
MOLT-4 = test: Growth inhibition of human MOLT4 cells at 10 uM after 48 hrs by coulter counting; how it was run: as §1
[8] = Cytotoxicity against human ovarian cancer cells after 48 hrs by coulter counting; settings: Cancer cell lines; how it was run: as §3
MCF7 = test: Growth inhibition of human MCF7 cells at 10 uM after 48 hrs by coulter counting; settings: MCF7, 48 h, read-out: GI; how it was run: as §1
A498 = test: Growth inhibition of human A498 cells at 10 uM after 48 hrs by coulter counting; how it was run: as §1
CCRF-CEM = test: Growth inhibition of human CCRF-CEM cells at 10 uM after 48 hrs by coulter counting; settings: read-out: GI; how it was run: as §1
[9] = read-out: LC50 (the source's name)

COc1cc(/C=C2\CCCC3=C2N=C2SC=CN2C3c2cc(OC)c(OC)c(OC)c2)cc(OC)c1OC (stereo not given)
inhibition of growth at 10 µM (SK-MEL-28): 89.7% | growth inhibition (GI) (HCT-116): Active | growth inhibition (GI) (NCI-H23): Active | inhibition of growth at 10 µM (NCI/ADR-RES): 90.5% | growth inhibition (GI) (SK-MEL-5): Active | growth inhibition (GI) (UO-31): Active | inhibition of growth at 10 µM (SF-268): 95% | growth inhibition (GI) (NCI-H226): Active | growth inhibition (GI) (EKVX): Active | GI50 (NSCLC): 2.3 µM | TGI (NSCLC): > 100 µM | CC50 (NSCLC; [9]): > 100 µM | inhibition of growth at 10 µM (T47D): 69% | growth inhibition (GI) (BT-549): Active | growth inhibition (GI) (K562): Active | growth inhibition (GI) (ACHN): Active | growth inhibition (GI) (UACC-257): Active | inhibition of growth at 10 µM (SF-539): 91.3% | growth inhibition (GI) (HCC 2998): Active | growth inhibition (GI) (HT-29): Active | growth inhibition (GI) (RPMI-8226): Active | growth inhibition (GI) (CAKI-1): Active | growth inhibition (GI) (KM12): Active | growth inhibition (GI) (UACC-62): Active | growth inhibition (GI) (NCI-H460): Active | growth inhibition (GI) (SF-295): Active | inhibition of growth at 10 µM (SNB-19): 79% | growth inhibition (GI) (NCI-H522): Active | growth inhibition (GI) (SR): Active | GI50 [1]: 1.8 µM | LC50 (concentration giving 50% net cell kill) [1]: > 100 µM | TGI [1]: > 100 µM | growth inhibition (GI) (HL-60(TB)): Active | inhibition of growth at 10 µM (SNB-75): 65% | growth inhibition (GI) (U-251): Active | growth inhibition (GI) (DU-145): Active | inhibition of growth at 10 µM [2]: 99.5% | growth inhibition (GI) (SK-MEL-2): Active | GI50 [3]: 2 µM | TGI [3]: > 100 µM | CC50 [3, 9]: > 100 µM | growth inhibition (GI) (A549): Active | GI50 [4]: 47.8 µM | LC50 [4]: > 100 µM | TGI [4]: > 100 µM | growth inhibition (GI) (MDA-MB-435): Active | growth inhibition (GI) (LOX IMVI): Active | growth inhibition (GI) (HOP-62): Active | growth inhibition (GI) (IGROV-1): Active | growth inhibition (GI) (M14): Active | GI50 [5]: 1.6 µM | GI50 [6]: 2 µM | LC50 (concentration killing 50% of cells) [6]: > 100 µM | TGI [6]: > 100 µM | GI50 [7]: 2.2 µM | TGI [7]: > 100 µM | CC50 [7, 9]: > 100 µM | inhibition of growth at 10 µM (OVCAR-4): 79.5% | growth inhibition (GI) (MOLT-4): Active | GI50 [8]: 1.9 µM | TGI [8]: > 100 µM | CC50 [8, 9]: > 100 µM | inhibition of growth at 10 µM (MCF7): 76% | growth inhibition (GI) (A498): Active | inhibition of growth at 10 µM (CCRF-CEM): 94.1%
